The record followed here is ChEMBL document CHEMBL3232847, “Discovery of 6-phenylpyrimido[4,5-b][1,4]oxazines as potent and selective acyl CoA:diacylglycerol acyltransferase 1 (DGAT1) inhibitors with in vivo efficacy in rodents” (J Med Chem, 2014).

Active and inactive are the calls of the source. Where only a bound is given, the exact number is not on record here.

Data set [1] in a line: Oral Bioavailability in CD1 mouse at 0.3 mg/kg. The class given is ADME, organism-based. The conditions noted are these: in vivo.
Data set [2] has as its target T1, Sterol O-acyltransferase 1 (Homo sapiens, UniProt P35610).
T1 sequence (P35610 whole entry): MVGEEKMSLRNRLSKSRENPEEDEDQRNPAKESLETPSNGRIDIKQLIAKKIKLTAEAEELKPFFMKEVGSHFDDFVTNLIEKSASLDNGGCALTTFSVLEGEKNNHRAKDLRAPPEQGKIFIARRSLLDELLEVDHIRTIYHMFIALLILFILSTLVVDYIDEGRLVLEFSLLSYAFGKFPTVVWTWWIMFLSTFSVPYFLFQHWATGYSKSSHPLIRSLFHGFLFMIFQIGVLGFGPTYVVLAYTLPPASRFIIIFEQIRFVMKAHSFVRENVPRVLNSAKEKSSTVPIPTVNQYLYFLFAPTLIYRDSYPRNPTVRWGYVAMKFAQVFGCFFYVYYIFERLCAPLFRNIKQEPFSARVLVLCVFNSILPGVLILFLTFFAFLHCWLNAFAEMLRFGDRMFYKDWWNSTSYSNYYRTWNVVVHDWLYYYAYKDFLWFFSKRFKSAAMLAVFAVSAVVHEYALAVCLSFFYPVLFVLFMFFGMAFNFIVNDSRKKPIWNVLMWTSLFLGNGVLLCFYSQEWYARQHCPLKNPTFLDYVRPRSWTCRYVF
Kind of data set: Inhibition of human full-length flag-tagged ACAT1 expressed in baculovirus infected insect cells using [14C]palmitoyl CoA as substrate after 10 mins by scintillation counting.

For data set [3], the target named is T2, Diacylglycerol O-acyltransferase 2 (Homo sapiens, UniProt Q96PD7).
T2 sequence (Q96PD7 whole entry): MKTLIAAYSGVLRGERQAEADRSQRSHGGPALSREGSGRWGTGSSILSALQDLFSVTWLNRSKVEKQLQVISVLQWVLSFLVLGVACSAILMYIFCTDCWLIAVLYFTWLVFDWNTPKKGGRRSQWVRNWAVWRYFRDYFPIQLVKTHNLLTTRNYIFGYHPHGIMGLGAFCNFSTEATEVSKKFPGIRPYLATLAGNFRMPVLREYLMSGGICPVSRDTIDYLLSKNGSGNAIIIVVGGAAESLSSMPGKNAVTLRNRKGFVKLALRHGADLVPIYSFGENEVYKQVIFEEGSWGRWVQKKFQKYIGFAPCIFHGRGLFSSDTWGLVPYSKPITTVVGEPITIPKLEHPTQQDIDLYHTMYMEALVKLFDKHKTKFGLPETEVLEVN
Kind of data set: Inhibition of human liver flag-tagged DGAT2 expressed in baculovirus infected insect cells after 2 hrs by SPA.

Data set [4] can be described thus: Inhibition of rat small intestine microsomal MGAT by TLC technique in presence of monoacylglycerol and [14C] palmitoyl CoA. In kind it is microsomes.
Data set [5] in a line: Inhibition of mouse liver microsomal GPAT by TLC technique in presence of glycerol-3-phosphate and [14C] palmitoyl CoA. A general note: Liver microsomes are vesicles of endoplasmic reticulum, rich in cytochrome P450 enzymes.
Data set [6] has as its target T3, Voltage-gated inwardly rectifying potassium channel KCNH2 (Homo sapiens, UniProt Q12809). Description: Inhibition of human ERG up to 5 uM by patch clamp assay.
Data set [7] in a line: Half life in Sprague-Dawley rat at 0.7 mg/kg, iv. In kind it is ADME, organism-based. Set-up: dose 0.7 mg/kg, route intravenous. Particulars: in vivo.
Data set [8] is described as follows: Clearance in beagle dog at 0.2 mg/kg, iv. The conditions noted are these: in vivo. Also noted: dose 0.2 mg/kg, route intravenous. The class given is ADME, organism-based, Canis lupus familiaris.
Data set [9] can be described thus: Volume of distribution at steady state in beagle dog at 0.2 mg/kg, iv. The class given is ADME, organism-based, Canis lupus familiaris. The conditions noted are these: in vivo, read-out: Vdss. Set-up: dose 0.2 mg/kg, route intravenous.
Data set [10] is described as follows: AUC in beagle dog at 2 mg/kg, po. The class given is ADME, organism-based, Canis lupus familiaris. Also noted: dose 2 mg/kg, route oral. The conditions noted are these: plasma.
Data set [11] in a line: Half life in cynomolgus monkey at 0.5 mg/kg, iv. In kind it is ADME, organism-based, Macaca fascicularis. Set-up: dose 0.5 mg/kg, route intravenous. Particulars: in vivo.
Data set [12] is described as follows: AUC in cynomolgus monkey at 5 mg/kg, po. Also noted: dose 5 mg/kg, route oral. The conditions noted are these: plasma. In kind it is ADME, organism-based, Macaca fascicularis.
The test system of data set [13] is Cynomolgus monkey. Kind of data set: Toxicity in cynomolgus monkey assessed as elevation of ALT level at 10 to 30 mg/kg/day, po qd by 21-day multiple-dose toxicity study relative to control. The class given is organism-based, Macaca fascicularis. Set-up: route oral. The conditions noted are these: in vivo. The method in brief:
(§1)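 Cynomolgus monkeys were dosed po once daily at 10 and 30 mg/kg for 21 days. ALT and AST levels, QTc intervals, and clinical and histopathological findings were assessed, and plasma AUC was recorded for each dose.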

The subject of data set [14] is Cynomolgus monkey. Kind of data set: Toxicity in cynomolgus monkey assessed as elevation of prolongation of QTc interval at 10 to 30 mg/kg/day, po qd by 21-day multiple-dose toxicity study relative to control. In kind it is organism-based, Macaca fascicularis. Also noted: route oral. Particulars: in vivo. The essentials:
as §1

In data set [15] the test system is Cynomolgus monkey. Kind of data set: Toxicity in cynomolgus monkey assessed as elevation of change in clinical parameters at 10 to 30 mg/kg/day, po qd by 21-day multiple-dose toxicity study relative to control. In kind it is organism-based, Macaca fascicularis. Set-up: route oral. Particulars: in vivo. The method in brief: as §1
Data set [16] in a line: AUC in cynomolgus monkey at 30 mg/kg/day, po qd. In kind it is ADME, organism-based, Macaca fascicularis. Set-up: route oral. The conditions noted are these: plasma. The essentials: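 Cynomolgus monkeys dosed orally once daily at 10 or 30 mg/kg for 21 days in a multiple-dose toxicity study. Plasma AUC was reported, with ALT/AST levels, QTc intervals and clinical and histopathological findings monitored.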

Data set [17] in a line: Half life in beagle dog at 0.5 mg/kg, iv. The class given is ADME, organism-based, Canis lupus familiaris. The conditions noted are these: in vivo. Set-up: dose 0.5 mg/kg, route intravenous.
A short description of data set [18]: Oral bioavailability in beagle dog at 5 mg/kg. In kind it is ADME, organism-based, Canis lupus familiaris. Particulars: in vivo.
The nature of data set [19]: Clearance in rhesus monkey at 0.2 mg/kg, iv. The class given is ADME, organism-based, Macaca mulatta. Also noted: dose 0.2 mg/kg, route intravenous. The conditions noted are these: in vivo.
Data set [20] can be described thus: Volume of distribution at steady state in rhesus monkey at 0.2 mg/kg, iv. Particulars: in vivo, read-out: Vdss. Set-up: dose 0.2 mg/kg, route intravenous. In kind it is ADME, organism-based, Macaca mulatta.
Data set [21] has as its system Rattus norvegicus. Description: Reduction in plasma triglyceride level in Sprague-Dawley rat at 0.1 mg/kg, po treated 30 mins prior to olive oil administration measured 3 hrs post olive oil administration relative to vehicle-treated control. Set-up: scale not given: the % may be the effect or the level left. The class given is functional. The method in brief:
(§2)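 Animals received vehicle or compound by oral gavage, then olive oil (5 mL/kg) by oral gavage 30 min later. Plasma triglycerides were measured before dosing and 3 h after the oil. The read-out was the change in TG from pre-dose, compared with vehicle-treated animals.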

Data set [22] has as its system Rattus norvegicus. Kind of data set: Reduction in plasma triglyceride level in Sprague-Dawley rat at 0.3 mg/kg, po treated 30 mins prior to olive oil administration measured 3 hrs post olive oil administration relative to vehicle-treated control. In kind it is functional. Also noted: scale not given: the % may be the effect or the level left. The essentials: as §2

Data set [23] addresses T3, Voltage-gated inwardly rectifying potassium channel KCNH2. Description: Inhibition of human ERG by patch clamp assay. (Patch clamp records ionic current or voltage across a cell membrane.)
Data set [24] deals with Rattus norvegicus. Kind of data set: Toxicity in Sprague-Dawley rat assessed as change in clinical parameters at 30 mg/kg, po by 14-day multiple-dose toxicity study. In kind it is organism-based. Also noted: dose 30 mg/kg, route oral. The conditions noted are these: in vivo. The essentials:
(§3)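 Sprague−Dawley rats were dosed po once daily for 14 days. Clinical and histopathological findings were assessed, and plasma AUC was recorded for each dose.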

Data set [25] has as its system Rattus norvegicus. Description: Toxicity in Sprague-Dawley rat assessed as change in histopathological parameters at 30 mg/kg, po by 14-day multiple-dose toxicity study. The class given is organism-based. Also noted: dose 30 mg/kg, route oral. Particulars: in vivo. The essentials:
as §3

Data set [26] has as its system Rattus norvegicus. Description: Toxicity in Sprague-Dawley rat assessed as sebaceous gland atrophy at 100 mg/kg, po by 14-day multiple-dose toxicity study. The class given is organism-based. Also noted: dose 100 mg/kg, route oral. Particulars: in vivo. The essentials: as §3
A short description of data set [27]: Drug metabolism in Sprague-Dawley rat liver S9 fraction assessed as 2-hydroxy compound formation by MS/MS analysis. The class given is ADME, subcellular.
Data set [28] addresses T4, Diacylglycerol O-acyltransferase 2 (Homo sapiens) (UniProt Q96PD7).
T4 sequence (whole entry): T2 sequence (Q96PD7 whole entry)
Description: Inhibition of human liver flag-tagged DGAT2 expressed in baculovirus infected insect cells up to 10 uM after 2 hrs by SPA.

The species named for the next data set is Mus musculus. Description: Inhibition of mouse liver microsomal GPAT up to 10 uM by TLC technique in presence of glycerol-3-phosphate and [14C] palmitoyl CoA.
Data set [29] is described as follows: AUC in CD1 mouse at 2 mg/kg, po. In kind it is ADME, organism-based. The conditions noted are these: plasma. Set-up: dose 2 mg/kg, route oral.

T3 sequence (Q12809 whole entry): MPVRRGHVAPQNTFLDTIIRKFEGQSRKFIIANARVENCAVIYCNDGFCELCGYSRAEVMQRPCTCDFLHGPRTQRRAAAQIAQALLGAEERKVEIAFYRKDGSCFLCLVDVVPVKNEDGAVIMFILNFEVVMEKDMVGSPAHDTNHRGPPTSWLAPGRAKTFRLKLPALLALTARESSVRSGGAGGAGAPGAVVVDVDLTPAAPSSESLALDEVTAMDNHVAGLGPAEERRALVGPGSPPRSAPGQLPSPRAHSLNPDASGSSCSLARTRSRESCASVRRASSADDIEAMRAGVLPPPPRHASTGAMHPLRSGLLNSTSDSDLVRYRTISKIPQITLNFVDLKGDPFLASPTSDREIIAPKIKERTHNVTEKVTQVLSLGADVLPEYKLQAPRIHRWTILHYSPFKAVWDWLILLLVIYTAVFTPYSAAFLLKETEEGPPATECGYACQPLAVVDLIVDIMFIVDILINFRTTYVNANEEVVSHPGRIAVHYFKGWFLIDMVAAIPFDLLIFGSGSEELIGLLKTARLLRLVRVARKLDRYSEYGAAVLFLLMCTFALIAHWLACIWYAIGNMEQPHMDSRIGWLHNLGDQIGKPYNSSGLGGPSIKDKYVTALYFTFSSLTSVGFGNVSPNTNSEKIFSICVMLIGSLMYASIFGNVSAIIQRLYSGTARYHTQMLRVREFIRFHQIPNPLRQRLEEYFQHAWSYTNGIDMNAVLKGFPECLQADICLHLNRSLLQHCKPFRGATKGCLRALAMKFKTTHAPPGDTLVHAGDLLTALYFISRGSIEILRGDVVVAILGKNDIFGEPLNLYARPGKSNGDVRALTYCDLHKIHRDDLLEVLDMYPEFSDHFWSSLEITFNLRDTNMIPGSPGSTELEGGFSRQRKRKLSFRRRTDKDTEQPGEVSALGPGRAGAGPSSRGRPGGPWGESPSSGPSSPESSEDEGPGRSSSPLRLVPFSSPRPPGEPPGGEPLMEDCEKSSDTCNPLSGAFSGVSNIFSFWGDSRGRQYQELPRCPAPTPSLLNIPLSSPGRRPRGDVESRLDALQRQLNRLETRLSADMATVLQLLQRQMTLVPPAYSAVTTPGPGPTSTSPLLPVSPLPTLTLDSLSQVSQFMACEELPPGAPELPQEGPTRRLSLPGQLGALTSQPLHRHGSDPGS

For `CC1(C)Oc2nc(C(F)(F)F)nc(N)c2N=C1c1ccc2c(c1)CC[C@]21CC[C@@H](CC(=O)O)CC1`, the bioavailability in [1] was determined as 77%. The IC50 in [2], in data set [3], in data set [4] and in data set [5] was greater than 10 µM throughout. Besides, the “inhibition (INH)” value in data set [6] was “Not Active”. In addition, the half-life in data set [7] is 3.7 h; in [11] it was 15.4 h. Moreover, the clearance in [8] is 2.33 mL/min/kg. The Vd in data set [9] came to 0.21 L/kg. The AUC in data set [10] came to 3180 ng·h/mL; in [12], 252000 ng·h/mL; in data set [16], 2560 µM·h. For the same molecule, the Activity entry with Cynomolgus monkey [13], with Cynomolgus monkey [14] and with Cynomolgus monkey [15] was “Non-toxic” in each case.

For the molecule `CC1(C)Oc2ncnc(N)c2N=C1c1ccc([C@H]2CC[C@H](CC(=O)O)CC2)cc1`, in data set [17], the half-life is 2.4 h. The molecule further displayed a bioavailability in data set [18] of 64%. For the same molecule, the clearance in data set [19] is 3.67 mL/min/kg. In addition, in data set [20], the Vd came to 0.46 L/kg. For the same molecule, the Activity in the data set with Rattus norvegicus [21] was 68%; in the data set on Rattus norvegicus [22], 88%; in the data set on Rattus norvegicus [24], “Non-toxic”; in the data set on Rattus norvegicus [25], “Non-toxic”; with Rattus norvegicus [26], “Toxic”. In data set [23], the IC50 is greater than 10 µM. Also, in [27], the Drug metabolism result was “metabolite_detected”. In addition, the inhibition entry (in data set [28]; in the data set listed under Mus musculus) was “inactive” in each case. For the same molecule, the AUC in data set [29] turned out to be 6690 ng·h/mL.

What is called bioavailability is the share of a dose that reaches the circulation, judged against a reference dose that is usually intravenous. Broadly, the IC50 is the midpoint of a concentration-inhibition curve. In general, half-life refers to the time needed for the level to fall by half in the phase considered. As usually defined, the clearance is a measure of how efficiently the substance is removed, as volume per time. As usually defined, the AUC is the area under the concentration-time curve, a measure of exposure.
